Experimental data as given in ChEMBL document CHEMBL1781968, “δ-Carbolines and their ring-opened analogs: synthesis and evaluation against fungal and bacterial opportunistic pathogens” (Eur J Med Chem, 2011).

Experiments:
[1] = tested on: Cryptococcus neoformans; assay: Antifungal activity against Cryptococcus neoformans ATCC 90113 by NCCLS method; format: functional, organism-based
Procedure, shortened: (§1)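 Modified NCCLS microdilution for fungi. Samples in DMSO serially diluted with 0.9% saline, in duplicate, final concentrations from 20 μg/mL down. Inocula matched to 0.5 McFarland (630 nm) and diluted in Sabouraud dextrose broth. Growth, solvent and medium controls included. OD 530 nm read before and after incubation. IC50 from percent growth curve. MIC is no detectable growth. MFC is lowest concentration killing the organism.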

[2] = tested on: Mycobacterium intracellulare; assay: Antibacterial activity against Mycobacterium intracellular ATCC 23068 by alamar blue method; format: functional, organism-based
Procedure, shortened: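 Modified Alamar blue method (Franzblau). Samples in DMSO serially diluted in 0.9% saline, in duplicate, final concentrations starting at 20 μg/mL. Inoculum adjusted to 0.5 McFarland, then diluted in Middlebrook 7H9 with OADC enrichment plus 5% Alamar blue. Fluorescence read (ex 544/em 590 nm) before and after incubation. IC50 from percent growth versus concentration. MIC is no detectable growth.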

[3] = tested on: Staphylococcus aureus; assay: Antibacterial activity against methicillin-resistant Staphylococcus aureus ATCC 33591 by NCCLS method; format: functional, organism-based
Procedure, shortened: (§2)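 Broth microdilution (modified NCCLS). Samples in DMSO serially diluted in 0.9% saline, tested in duplicate, highest final concentration 20 μg/mL. Inoculum matched to 0.5 McFarland standard by absorbance at 630 nm, then diluted in cation-adjusted Mueller–Hinton broth. Growth, solvent and medium controls on each plate. Absorbance at 530 nm read before and after incubation. IC50 taken from percent growth versus concentration plot; MIC is lowest concentration with no detectable growth; MBC is lowest concentration killing the organism.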

[4] = tested on: Staphylococcus aureus; assay: Antibacterial activity against Staphylococcus aureus ATCC 29213 by NCCLS method; format: functional, organism-based; procedure, shortened: as §2
[5] = Cytotoxicity against african green monkey Vero cell after 48 hrs by neutral red uptake assay; format: cell-based; conditions: chlorocebus sabaeus, Vero cells; read-out: TC50
Procedure, shortened: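 VERO kidney fibroblasts seeded at 25,000 cells/well and incubated 24 h. Compounds added, highest concentration 10 μg/mL, then 48 h further incubation. Viable cells measured by neutral red assay. IC50 taken from growth-inhibition dose curves. Doxorubicin as positive control, DMSO as vehicle control.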

[6] = tested on: Aspergillus fumigatus; assay: Antifungal activity against Aspergillus fumigatus ATCC 204305 by NCCLS method; format: functional, organism-based; procedure, shortened: as §1
[7] = tested on: Escherichia coli; assay: Antibacterial activity against Escherichia coli by NCCLS method; format: functional, organism-based
Procedure, shortened: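 Modified NCCLS broth microdilution. DMSO-dissolved samples serially diluted in 0.9% saline, tested in duplicate, final concentrations starting at 20 μg/mL. Inoculum set to 0.5 McFarland (absorbance 630 nm) and diluted in cation-adjusted Mueller–Hinton broth. Growth, solvent and medium controls on each plate. Read at 530 nm before and after incubation. IC50 from percent growth versus concentration. MIC is lowest concentration with no detectable growth.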

[8] = tested on: Candida albicans; assay: Antifungal activity against Candida albicans ATCC 90028 by NCCLS method; format: functional, organism-based; procedure, shortened: as §1

SMILES | IC50 [1] [µg/mL] | MFC [1] [µg/mL] | MIC [1] [µg/mL] | IC50 [2] [µg/mL] | MBC [2] [µg/mL] | MIC [2] [µg/mL] | IC50 [3] [µg/mL] | MBC [3] [µg/mL] | MIC [3] [µg/mL] | IC50 [4] [µg/mL] | CC50 at 48 h [5] [µg/mL] | IC50 [6] [µg/mL] | MFC [6] [µg/mL] | MIC [6] [µg/mL] | IC50 [7] [µg/mL] | MBC [7] [µg/mL] | MIC [7] [µg/mL] | IC50 [8] [µg/mL] | MFC [8] [µg/mL] | MIC [8] [µg/mL] | also measured
COc1ccc2c(c1)c1c(ccc[n+]1C)n2CCCCCC1CCCCC1.[I-] | 0.7 | 1.3 | 1.3 | 1.6 | 2.5 | 2.5 | 3.3 | 20 | 5 | 0.7 | > 10 | 16 | > 20 | > 20 | 12 | > 20 | > 20 | 7.4 | > 20 | 20 | MBC [4]: 20 µg/mL; MIC [4]: 1.3 µg/mL
C[n+]1cccc2c1c1ccccc1n2CCCCCC1CCCCC1.[I-] | 0.45 | 5 | 0.63 | 0.55 | 2.5 | 1.3 | 1.5 | 5 | 2.5 | – | 7.5 | 0.45 | 5 | 0.63 | 5 | > 20 | > 20 | 3 | > 20 | 5 | –
C[n+]1cccc2c1c1cc(F)ccc1n2CCCCCC1CCCCC1.[I-] | 0.6 | 1.3 | 1.3 | 1.2 | 5 | 2.5 | 2.8 | 20 | 5 | 0.7 | > 10 | 12 | > 20 | 20 | 13 | > 20 | > 20 | 6.5 | 20 | 20 | MBC [4]: 20 µg/mL; MIC [4]: 1.3 µg/mL
CSc1ccc2c(c1)c1c(ccc[n+]1C)n2CCCCCC1CCCCC1.[I-] | 0.3 | 0.6 | 0.6 | 0.7 | 2.5 | 1.3 | 1.1 | 10 | 2.5 | 0.4 | > 10 | 13 | 20 | 20 | 5.6 | > 20 | > 20 | 2.1 | 5 | 5 | MBC [4]: 5 µg/mL; MIC [4]: 0.6 µg/mL
C[n+]1cccc2c1c1cccc(Cl)c1n2CCCCCC1CCCCC1.[I-] | 0.3 | 0.6 | 0.6 | 0.5 | 5 | 0.6 | 1.2 | 5 | 2.5 | 0.2 | > 10 | 16 | 20 | 20 | 5.7 | > 20 | > 20 | 2.5 | 5 | 5 | MBC [4]: 10 µg/mL; MIC [4]: 0.3 µg/mL
C[n+]1cccc2c1c1cc(Cl)ccc1n2CCCCCC1CCCCC1.[I-] | 0.4 | 0.6 | 0.6 | 0.7 | 2.5 | 1.3 | 1.3 | 10 | 2.5 | 0.5 | > 10 | 16 | 20 | 20 | 5.9 | > 20 | > 20 | 2 | 5 | 5 | MBC [4]: 10 µg/mL; MIC [4]: 1.3 µg/mL
C[n+]1cccc2c1c1ccc(Cl)cc1n2CCCCCC1CCCCC1.[I-] | 0.3 | 0.6 | 0.6 | 0.7 | 5 | 1.3 | 1.2 | 2.5 | 2.5 | 0.4 | > 10 | 16 | > 20 | 20 | 5.9 | > 20 | > 20 | 2.9 | 10 | 5 | MBC [4]: 5 µg/mL; MIC [4]: 0.6 µg/mL
C[n+]1cccc2c1c1cc(C(F)(F)F)ccc1n2CCCCCC1CCCCC1.[I-] | 0.4 | 1.3 | 0.6 | 0.8 | 2.5 | 1.3 | 1.2 | 10 | 2.5 | 0.4 | > 10 | 18 | > 20 | > 20 | 7.6 | > 20 | > 20 | 5.8 | 20 | 10 | MBC [4]: 10 µg/mL; MIC [4]: 0.6 µg/mL
